pKi: −log10 of the molar value.
Assays:
[1] = biological target: Synaptic vesicular amine transporter (Bos taurus, UniProt Q27963); assay: Inhibitory constant for dopamine uptake into resealed bovine chromaffin granule ghosts through the vesicular monoamine transporter
In short: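 Resealed bovine chromaffin granule ghosts (20 mM Tris phosphate, 100 mM KCl, 150 mM sucrose, 10 mM fumarate, 100 µg/mL catalase, no ascorbate, pH 7.0; Ficoll/sucrose purified) preincubated 10 min at 30 °C in 0.3 M sucrose, 10 mM HEPES, 5 mM Mg-ATP, 5 mM MgSO4, catalase. Inhibitor (0 or 200 µM) added 2 min, then DA at six concentrations. Pellet catecholamines by HPLC-EC; Ki from competitive inhibition fit.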

[2] = biological target: Synaptic vesicular amine transporter (Bos taurus) (UniProt Q27963); assay: Km DA/Ki ratio was determined by different ghost preparations
Sequence of Synaptic vesicular amine transporter (Bos taurus) (Q27963 whole entry): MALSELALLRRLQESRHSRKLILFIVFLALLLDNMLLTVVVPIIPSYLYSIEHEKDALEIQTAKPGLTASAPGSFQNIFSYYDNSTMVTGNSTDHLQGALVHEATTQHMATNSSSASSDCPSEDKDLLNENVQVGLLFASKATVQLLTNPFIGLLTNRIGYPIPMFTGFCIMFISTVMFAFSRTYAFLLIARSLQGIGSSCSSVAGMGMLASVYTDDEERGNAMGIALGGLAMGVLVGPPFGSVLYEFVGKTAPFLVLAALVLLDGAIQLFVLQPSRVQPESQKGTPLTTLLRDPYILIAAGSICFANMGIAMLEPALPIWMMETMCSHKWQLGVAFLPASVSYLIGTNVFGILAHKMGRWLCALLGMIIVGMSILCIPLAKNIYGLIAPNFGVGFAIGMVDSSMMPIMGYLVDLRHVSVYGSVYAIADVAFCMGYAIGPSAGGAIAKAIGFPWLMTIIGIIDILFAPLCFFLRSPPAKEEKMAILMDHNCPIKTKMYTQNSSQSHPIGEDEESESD
In short: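 Ratio of Km for dopamine to Ki, each measured on the same ghost preparation in the dopamine uptake competitive-inhibition kinetics; used to normalize Km variation between ghost preparations.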

Sequence of Synaptic vesicular amine transporter (Q27963 whole entry): as above

Compound	pKi [1]	Ratio [2]
NC/C(=C\Br)c1ccc(O)cc1	4.30	0.46
C=C(CN(CC)CC)c1ccc(O)cc1	3.69	0.15
C=C(c1ccccc1)C(C)N (configuration not stated)	4.11	0.41
C=C(CN)c1ccc(Br)cc1	4.75	1.79
C=C(CN)c1ccc(OC)cc1	3.99	0.33
C=C(CN)c1ccc(Cl)cc1	4.74	1.76
C=C(c1ccc(O)cc1)C(C)N(CC)CC (configuration not stated)	3.68	0.15
C=C(CN)c1ccc(I)cc1	4.89	2.96
C=C(CNC)c1ccc(O)cc1	4.03	0.39
C=C(CN)c1ccc(O)cc1	4.81	1.52
C=C(CN)c1ccccc1	4.39	0.57
C=C(C[n+]1ccccc1)c1ccccc1	3.62	0.12
C=C(CN)c1ccc(F)cc1	4.37	0.8
C=C(CN)c1ccc(C)cc1	4.25	0.59
C=C(CN)c1cccc(OC)c1	4.52	0.76
C=C(CN)c1cccc(O)c1	4.78	1.4

— ChEMBL document CHEMBL1145803, “Characterization of a series of 3-amino-2-phenylpropene derivatives as novel bovine chromaffin vesicular monoamine transporter inhibitors” (J Med Chem, 2003)
